Experimental data reported in ChEMBL document CHEMBL3763115, “Silibinin derivatives as anti-prostate cancer agents: Synthesis and cell-based evaluations” (Eur J Med Chem, 2016).

Columns and labels:
[1] = Antiproliferative activity against human DU145 cells assessed as reduction in cell viability after 3 days by WST-1 cell proliferation assay; type: functional, cell-based; conditions: DU-145, 72 h
How it was run: (§1)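 Cells from ATCC; PC-3 and LNCaP grown in RPMI-1640, DU145 in EMEM, each with 10% FBS and 1% penicillin/streptomycin, 37 °C, 5% CO2. 3,200 cells per well, treated at 5 concentrations for 3 days with 0.25% DMSO as vehicle control. WST-1 reagent added, 3 h at 37 °C, absorbance read at 430 nm. IC50 from linear fit of at least five doses, mean of at least triplicates.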

LNCaP [2] = assay: Potency index, ratio of silibinin IC50 to compound IC50 for antiproliferative activity against human LNCAP cells; type: functional
How it was run: (§2)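 Ratio of silibinin IC50 to derivative IC50. Both come from the 3-day WST-1 assay run in parallel (5 doses, absorbance at 430 nm, IC50 from linear fit, at least triplicates).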

PC-3 [3] = assay: Induction of apoptosis in human PC3 cells assessed as viable cells at 20 uM after 16 hrs by F2N12S/Sytox A advanced staining based flow cytometry (reference value: 86%); type: functional; conditions: PC-3, 16 h, read-out: Activity
[4] = Cell cycle arrest in human PC3 cells assessed as accumulation at G2 phase at 20 uM after 24 hrs by propidium iodide staining based flow cytometry (reference value: 34%); type: functional; conditions: PC-3
How it was run: (§3)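 PC-3 cells (RPMI-1640, 10% FBS), 200,000 per well, allowed 3 h to attach, then exposed to compound with DMSO as vehicle control. Attached and floating cells collected at 24 and 30 h, fixed in cold 80% ethanol for 30 min at 4 °C, treated with RNase for 30 min at 37 °C, and stained with propidium iodide. DNA content read by flow cytometry within 0.5–1 h.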

[5] = Cell cycle arrest in human PC3 cells assessed as accumulation at S phase at 20 uM after 30 hrs by propidium iodide staining based flow cytometry (reference value: 5%); type: functional; conditions: PC-3; how it was run: as §3
PC-3 [6] = assay: Induction of apoptosis in human PC3 cells assessed as viable cells at 50 uM after 16 hrs by F2N12S/Sytox A advanced staining based flow cytometry (reference value: 86%); type: functional; conditions: PC-3, 16 h, read-out: Activity
[7] = Potency index, ratio of silibinin IC50 to compound IC50 for antiproliferative activity against human DU145 cells; type: functional, DU-145; how it was run: as §2
PC-3 [8] = assay: Induction of apoptosis in human PC3 cells assessed as necrotic cells at 50 uM after 16 hrs by F2N12S/Sytox A advanced staining based flow cytometry (reference value: 11%); type: functional
LNCaP [9] = assay: Antiproliferative activity against human LNCAP cells assessed as reduction in cell viability after 3 days by WST-1 cell proliferation assay; type: functional, cell-based; conditions: 72 h; how it was run: as §1
[10] = Potency index, ratio of silibinin IC50 to compound IC50 for antiproliferative activity against human PC3 cells; type: functional, PC-3; how it was run: as §2
[11] = Cell cycle arrest in human PC3 cells assessed as accumulation at M phase at 20 uM after 24 hrs by propidium iodide staining based flow cytometry (reference value: 8%); type: functional; conditions: PC-3; how it was run: as §3
PC-3 [12] = assay: Induction of apoptosis in human PC3 cells assessed as necrotic cells at 30 uM after 16 hrs by F2N12S/Sytox A advanced staining based flow cytometry (reference value: 11%); type: functional
PC-3 [13] = assay: Induction of apoptosis in human PC3 cells assessed as apoptotic cells at 50 uM after 16 hrs by F2N12S/Sytox A advanced staining based flow cytometry (reference value: 3%); type: functional
[14] = Cell cycle arrest in human PC3 cells assessed as accumulation at S phase at 20 uM after 24 hrs by propidium iodide staining based flow cytometry (reference value: 8%); type: functional; conditions: PC-3; how it was run: as §3
[15] = Cell cycle arrest in human PC3 cells assessed as accumulation at G0/G1 phase at 20 uM after 24 hrs by propidium iodide staining based flow cytometry (reference value: 49%); type: functional; conditions: PC-3; how it was run: as §3
PC-3 [16] = assay: Induction of apoptosis in human PC3 cells assessed as necrotic cells at 10 uM after 16 hrs by F2N12S/Sytox A advanced staining based flow cytometry (reference value: 11%); type: functional
PC-3 [17] = assay: Induction of apoptosis in human PC3 cells assessed as necrotic cells at 20 uM after 16 hrs by F2N12S/Sytox A advanced staining based flow cytometry (reference value: 11%); type: functional
PC-3 [18] = assay: Induction of apoptosis in human PC3 cells assessed as necrotic cells at 40 uM after 16 hrs by F2N12S/Sytox A advanced staining based flow cytometry (reference value: 11%); type: functional
[19] = Cell cycle arrest in human PC3 cells assessed as accumulation at G0/G1 phase at 20 uM after 30 hrs by propidium iodide staining based flow cytometry (reference value: 55%); type: functional; conditions: PC-3; how it was run: as §3
PC-3 [20] = assay: Induction of apoptosis in human PC3 cells assessed as viable cells at 30 uM after 16 hrs by F2N12S/Sytox A advanced staining based flow cytometry (reference value: 86%); type: functional; conditions: PC-3, 16 h, read-out: Activity
[21] = Cell cycle arrest in human PC3 cells assessed as accumulation at M phase at 20 uM after 30 hrs by propidium iodide staining based flow cytometry (reference value: 5%); type: functional; conditions: PC-3; how it was run: as §3
[22] = Antiproliferative activity against human PC3 cells assessed as reduction in cell viability after 3 days by WST-1 cell proliferation assay; type: functional, cell-based; conditions: PC-3, 72 h; how it was run: as §1
PC-3 [23] = assay: Induction of apoptosis in human PC3 cells assessed as viable cells at 10 uM after 16 hrs by F2N12S/Sytox A advanced staining based flow cytometry (reference value: 86%); type: functional; conditions: PC-3, 16 h, read-out: Activity
PC-3 [24] = assay: Induction of apoptosis in human PC3 cells assessed as apoptotic cells at 10 uM after 16 hrs by F2N12S/Sytox A advanced staining based flow cytometry (reference value: 3%); type: functional
PC-3 [25] = assay: Induction of apoptosis in human PC3 cells assessed as apoptotic cells at 30 uM after 16 hrs by F2N12S/Sytox A advanced staining based flow cytometry (reference value: 3%); type: functional
PC-3 [26] = assay: Induction of apoptosis in human PC3 cells assessed as apoptotic cells at 20 uM after 16 hrs by F2N12S/Sytox A advanced staining based flow cytometry (reference value: 3%); type: functional
PC-3 [27] = assay: Induction of apoptosis in human PC3 cells after 16 hrs by F2N12S/Sytox A advanced staining based flow cytometry; type: functional, cell-based
PC-3 [28] = assay: Induction of apoptosis in human PC3 cells assessed as apoptotic cells at 40 uM after 16 hrs by F2N12S/Sytox A advanced staining based flow cytometry (reference value: 3%); type: functional
[29] = Cell cycle arrest in human PC3 cells assessed as accumulation at G2 phase at 20 uM after 30 hrs by propidium iodide staining based flow cytometry (reference value: 30%); type: functional; conditions: PC-3; how it was run: as §3
PC-3 [30] = assay: Induction of apoptosis in human PC3 cells assessed as viable cells at 40 uM after 16 hrs by F2N12S/Sytox A advanced staining based flow cytometry (reference value: 86%); type: functional; conditions: PC-3, 16 h, read-out: Activity

With `CCOc1cc(O)c2c(=O)c(O)c(-c3ccc4c(c3)OC(c3ccc(O)c(OC)c3)C(CO)O4)oc2c1` (stereo not given) the IC50 [1] was 7.59 µM, the “Ratio IC50” value (LNCaP [2]) was 17 and the viability at 20 µM (PC-3 [3]) was 49%. For the same compound, the Activity [4] was 23%, the Activity [5] was 6% and the viability at 50 µM (PC-3 [6]) was 7%. The “Ratio IC50” value [7] was 12, the Activity (PC-3 [8]) was 27% and the IC50 (LNCaP [9]) was 2.58 µM. For the same compound, the “Ratio IC50” value [10] was 22, the Activity [11] was 7% and the Activity (PC-3 [12]) was 25%. It also gave an Activity (PC-3 [13]) of 66%, an Activity [14] of 7% and an Activity [15] of 62%. It also gave an Activity (PC-3 [16]) of 7%, an Activity (PC-3 [17]) of 13% and an Activity (PC-3 [18]) of 25%. It also gave an Activity [19] of 61%, a viability at 30 µM (PC-3 [20]) of 11% and an Activity [21] of 6%. For the same compound, the IC50 [22] was 3.25 µM, the viability at 10 µM (PC-3 [23]) was 84% and the Activity (PC-3 [24]) was 9%. For the same compound, the Activity (PC-3 [25]) was 68%, the Activity (PC-3 [26]) was 38% and the Activity (PC-3 [27]) was “Dose-dependent effect”. It also gave an Activity (PC-3 [28]) of 71%, an Activity [29] of 25% and a viability at 40 µM (PC-3 [30]) of 4%.
